Measurements: publication PMC7069794 (Hepatology (Baltimore, Md.), 2020)

What was measured:
[1] = test system: E. coli ML35; assay: E. coli ML35 killing of HD5 with or without zinc determined by flow cytometry; assay type: cell-based; details: n=6; for bactericidal activity: oxidized and reduced forms of HD5, without zinc
[2] = test system: Paneth cells / intestinal crypts of WT mice; assay: acute zinc deprivation by dithizone in mice; assay type: in vivo; details: dithizone 75 mg/kg i.p., 6 h
Method in brief: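 Male WT mice received dithizone at 75 mg/kg i.p., and intestines were collected 6 h later. Small-intestinal crypts were isolated for imaging and bacterial killing, and ileal Defa5 and Lyz1 mRNA was measured relative to untreated mice, n=6. Data are mean±SD, compared by t-test, rank-sum or ANOVA as appropriate (P<0.05).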

[3] = test system: Hepa1c1c7 mouse hepatoma cells; assay type: cell-based; details: LPS 100 ng/mL, 6 h; n=3
[4] = test system: pair-fed and alcohol-fed mice; assay: LPS injection 4 hours before finishing chronic feeding in mice; assay type: in vivo; details: LPS 4 mg/kg i.p., n=6
Method in brief: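 Male mice, 12 weeks old, were fed ethanol-containing Lieber-DeCarli liquid diet (alcohol-fed) or isocaloric control liquid diet (pair-fed) for 8 wk. A single LPS dose of 4 mg/kg was given i.p. 4 h before the end of feeding. Read-out was relative hepatic Lcn2 and Cxcl1 mRNA, n=6. Data are mean±SD, compared by t-test or one-way ANOVA with Newman-Keuls post hoc test (P<0.05).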

[5] = test system: released crypt components (mainly AMPs) of isolated mouse crypts; assay type: cell-based, mice; details: 10 μmol/L carbamyl choline, then 2 μmol/L TPEN for 30 min; n=6
Method in brief: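 Crypts isolated from male WT mouse small intestine were treated with 10 μmol/L carbamyl choline to induce granule release. Released material was then exposed to 2 μmol/L TPEN for 30 min for zinc chelation, and its bactericidal activity was measured, n=6. Data are mean±SD.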

[6] = test system: pepsin; assay type: in vitro ADME
[7] = test system: mice; details: cited from earlier work
[8] = test system: alcohol-fed mice; assay type: in vivo
[9] = overnight incubation of HD5red with or without zinc, nUHPLC-MS; assay type: physicochemical

Molecule: [Zn] [Zinc, zinc]
- bacterial viability, zinc alone ([1]; zinc without HD5): did not affect bacterial viability

Molecule: S=C(N=Nc1ccccc1)NNc1ccccc1 [Dithizone, dithizone]
- PC degranulation [2]: rapid PC degranulation
- crypt bacterial killing ([2]; n=6): impaired
- expression of Defa5 and Lyz1 ([2]; ileal mRNA, n=6): reduced

Molecule: lipopolysaccharide [LPS]
- Lcn2 and Cxcl1 expressions in Hepa1c1c7 hepatocytes [3]: directly stimulated
- hepatic Cxcl1 expression in AF mice in response to LPS ([4]; alcohol-fed mice): did not further alter
- hepatic Lcn2 in AF mice in response to LPS ([4]; alcohol-fed mice): only mildly upregulated
- hepatic Lcn2 and Cxcl1 in PF mice in response to LPS ([4]; pair-fed mice): dramatically upregulated

Molecule: c1ccc(CN(CCN(Cc2ccccn2)Cc2ccccn2)Cc2ccccn2)nc1 [TPEN, N,N,N′,N′-Tetrakis(2-pyridylmethyl)ethylenediamine]
- bacterial killing of released crypt components after zinc chelation [5]: impaired bacterial killing

B1: human α-defensin 5 (peptide, UniProt Q01523 20-94, looked up)
Defensin alpha 5: ESLQERADEATTQKQSGEDNQDLAISFAGNGLSALRTSGSQARATCYCRTGRCATRESLSGVCEISGRLYRLCCR
modifications: Defensin-5
- antibacterial function of both forms of HD5 with zinc ([1]; HD5 oxidized and reduced forms, with zinc vs without): significantly improved
- bactericidal activity [1]: effectively killed bacteria
- intact HD5 that bypassed gastric digestion [6]: 75%
- intestinal injury caused by alcohol and colitis [7]: attenuated
- Akkermensia sp. in mice ([7]; without decreasing microbial diversity): increased
- intestinal structural changes (slight villous blunting), H&E staining ([8]; AF+HD5 group vs AF group (Fig. S11)): improved
- Verrucomicrobiaceae abundance in cecal contents ([8]; AF+HD5 mice, mean±SD, AF mice 2.03±0.69%, P<0.001, n=8): 20.39±5.29%
- plasma ALT levels ([8]; AF+HD5 vs AF, n=8): decreased
- A. muciniphila abundance, PCR analysis ([8]; cecal contents, AF+HD5 vs AF, n=4): significantly enriched
- expression of intestinal Il22 ([8]; ileal mRNA, AF+HD5 vs AF): notably augmented
- levels of inflammatory cytokines/chemokines, including Ip10, Tnfa, and Mip2 ([8]; ileal mRNA, AF+HD5 vs AF): lowered
- expression of ileal α-defensins, including Defa4, Defa20 and Defa21 ([8]; ileal mRNA, AF+HD5 vs AF, n=6): upregulated
- alcohol-impaired distribution of ZO-1 and claudin-1 ([8]; ileum, IF staining and Western blot, n=3): reversed
- alcohol-induced Lcn2 and Cxcl1 elevation, macrophage activation, and immune cell infiltration ([8]; liver, mRNA n=6, IHC/IF n=3): reduced
- plasma ethanol levels and protein levels of CYP2E1 and ALDH2 ([8]; mouse, in vivo): remained the same
- PAMP translocation, including endotoxemia and increased hepatic bacterial DNAs ([8]; plasma endotoxin, hepatic 16S rRNAs, n=8): effectively reversed

B2: HD5red: reduced form of HD5 (peptide, UniProt Q01523 20-94, looked up)
Defensin alpha 5: B1 Defensin alpha 5
modifications: Defensin-5 reduced form
- bactericidal activity [1]: more potent
- redox state of HD5red after overnight incubation in the absence of zinc ([9]; no zinc): all became oxidized
- redox state of HD5red after overnight incubation with zinc ([9]; with zinc): a majority of HD5 remained in reduced forms
